Results from ChEMBL document CHEMBL1129629, “Orally active, nonpeptide vasopressin V2 receptor antagonists: a novel series of 1-[4-(benzoylamino)benzoyl]-2,3,4,5-tetrahydro-1H-benzazepines and related compounds” (J Med Chem, 1996).

Legend:
Vasopressin V2 receptor = Vasopressin V2 receptor (Rattus norvegicus, UniProt Q00788); assay: Displacement of [3H]-AVP from its AVP-V2 receptor binding site in rat kidney
Summary of the method: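 Radioligand competition with [3H]AVP on plasma membrane preparations, rat liver for V1a and rat kidney for V2. Assays run in duplicate. Reported intraassay variation is under 3% and interassay variation under 20%.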

Vasopressin V1a receptor = Vasopressin V1a receptor (Rattus norvegicus, UniProt P30560); assay: Displacement of [3H]AVP from AVP-V1a receptor binding site in rat liver
Sequence of Vasopressin V1a receptor (P30560 whole entry): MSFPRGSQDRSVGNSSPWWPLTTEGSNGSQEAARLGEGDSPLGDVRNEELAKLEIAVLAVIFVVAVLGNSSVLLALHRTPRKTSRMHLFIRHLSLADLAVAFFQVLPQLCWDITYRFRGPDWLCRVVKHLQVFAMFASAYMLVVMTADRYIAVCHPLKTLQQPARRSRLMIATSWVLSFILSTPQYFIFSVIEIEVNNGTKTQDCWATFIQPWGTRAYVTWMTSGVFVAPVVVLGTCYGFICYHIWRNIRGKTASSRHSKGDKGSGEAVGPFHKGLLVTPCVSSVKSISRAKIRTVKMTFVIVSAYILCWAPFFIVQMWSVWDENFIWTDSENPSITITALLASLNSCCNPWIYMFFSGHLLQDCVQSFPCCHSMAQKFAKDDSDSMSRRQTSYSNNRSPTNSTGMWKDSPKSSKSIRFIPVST
Summary of the method: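 Radioligand competition with [3H]AVP on plasma membrane preparations, rat liver for V1a and rat kidney for V2. […] Assays run in duplicate. Reported intraassay variation is under 3% and interassay variation under 20%.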

Rattus norvegicus [1] = assay: Dose(mg/kg) required for a 3-fold increase in the 2-h urine volume over the control rats.; type: functional
Summary of the method: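 Hydrated conscious rats, compound given orally at three or four doses. Spontaneously voided urine collected every 2 h over 8 h. ED3 (mg/kg) read from the dose–response curve as the dose giving a 3-fold rise in 2-h urine volume over control rats. ">" means no 3-fold rise at the highest dose tested.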

Rattus norvegicus [2] = assay: UV values mean 2-h urine volume (mL) when the compound was administered orally at a dose of 10 mg/kg; type: functional; settings: route oral
Summary of the method: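 Conscious rats dosed orally at 10 mg/kg, with urine voided spontaneously. The value is urine volume (mL) collected over the first 2 h, given as mean ± SEM of 4 rats and set against control rats (n = 4).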

Sequence of Vasopressin V2 receptor (Q00788 whole entry): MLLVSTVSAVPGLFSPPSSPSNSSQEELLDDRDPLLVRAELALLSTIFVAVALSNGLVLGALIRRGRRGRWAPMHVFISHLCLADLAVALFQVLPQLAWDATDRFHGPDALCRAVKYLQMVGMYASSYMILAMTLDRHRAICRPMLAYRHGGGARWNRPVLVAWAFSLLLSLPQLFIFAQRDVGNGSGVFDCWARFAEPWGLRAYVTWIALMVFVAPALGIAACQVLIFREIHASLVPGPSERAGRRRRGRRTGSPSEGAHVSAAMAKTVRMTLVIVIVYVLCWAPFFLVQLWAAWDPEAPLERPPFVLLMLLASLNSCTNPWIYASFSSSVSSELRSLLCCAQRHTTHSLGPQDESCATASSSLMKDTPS

Compound | IC50 (Vasopressin V2 receptor) | IC50 (Vasopressin V1a receptor) | ED3 (Rattus norvegicus [1]) | Activity (Rattus norvegicus [2])
CCCC(=O)Nc1ccc(C(=O)N2CCCc3ccccc32)cc1 | 7100 nM | 4300 nM |  | 
Cc1ccc(C(=O)Nc2ccc(C(=O)N3CCCC(N(C)C)c4ccccc43)cc2)cc1 (configuration not stated) | 44 nM | 26000 nM |  | 
Cc1ccccc1C(=O)Nc1ccc(C(=O)N2CCOc3ccccc32)cc1 | 4100 nM | 7700 nM |  | 
Cc1ccc(C(=O)Nc2ccc(C(=O)N3CCCc4ccccc43)cc2)c(C)c1 | 210 nM | 3300 nM |  | 
Cc1ccc(C(=O)Nc2ccc(C(=O)N3CCCc4ccccc43)cc2)cc1C | 1200 nM | > 100000 nM |  | 
Cc1cccc(C(=O)Nc2ccc(C(=O)N3CCCc4ccccc43)cc2)c1 | 680 nM | 3100 nM |  | 
O=C(c1ccc(NS(=O)(=O)c2ccccc2)cc1)N1CCCCc2ccccc21 | 1600 nM | 2500 nM |  | 
CN(C)C1CCCN(C(=O)c2ccc(NC(=O)c3ccccc3Cl)cc2)c2ccccc21 (configuration not stated) | 27 nM | 3000 nM | 4.2 mg/kg | 7 mL
Cc1ccccc1C(=O)Nc1ccc(C(=O)N2CCCC(O)c3ccccc32)cc1 (configuration not stated) | 29 nM | 140 nM |  | 3.6 mL
O=C(Nc1ccc(C(=O)N2CCCCc3ccccc32)cc1)c1ccccc1Cl | 29 nM | 45 nM |  | 
COc1cccc(C(=O)Nc2ccc(C(=O)N3CCCc4ccccc43)cc2)c1 |  | 2800 nM |  | 
O=C(Nc1cccc(C(=O)N2CCCc3ccccc32)c1)c1ccccc1 | 40000 nM | > 100000 nM |  | 
O=C(Nc1ccc(C(=O)N2CCCc3ccccc32)cc1)c1ccccc1Cl | 420 nM | 1600 nM |  | 
Cc1ccccc1C(=O)N(C)c1ccc(C(=O)N2CCCC(N(C)C)c3ccccc32)cc1 (configuration not stated) | 1000 nM | 19000 nM |  | 
Cc1ccccc1C(=O)Nc1ccc(C(=O)N2CCN(C)c3ccccc32)cc1 | 400 nM | 5100 nM |  | 
CN(C)C1CCCN(C(=O)c2ccc(NC(=O)c3ccccc3N)cc2)c2ccccc21 (configuration not stated) | 190 nM | 1900 nM |  | 
O=C(Nc1ccc(C(=O)N2CCCc3ccccc32)cc1)c1ccco1 | 6400 nM | 4000 nM |  | 
CCNC1CCCN(C(=O)c2ccc(NC(=O)c3ccccc3C)cc2)c2ccccc21 (configuration not stated) | 29 nM | 1600 nM | 8 mg/kg | 5.4 mL
O=C(Nc1ccc(C(=O)N2CCCc3ccccc32)cc1)c1cccnc1 | 7600 nM | 11000 nM |  | 
O=C(Nc1ccc(C(=O)N2CCCc3ccccc32)cc1)c1ccc(Cl)cc1Cl | 250 nM | > 100000 nM |  | 

Compound | IC50 (Vasopressin V2 receptor) | IC50 (Vasopressin V1a receptor) | ED3 (Rattus norvegicus [1]) | Activity (Rattus norvegicus [2])
O=C(Nc1ccccc1C(=O)N1CCCc2ccccc21)c1ccccc1 | 22000 nM | 88000 nM |  | 
CN(C)C1CCCN(C(=O)c2ccc(NC(=O)c3cc(Cl)cc(Cl)c3)cc2)c2ccccc21 (configuration not stated) | 20 nM | 2600 nM |  | 
COc1ccccc1C(=O)Nc1ccc(C(=O)N2CCCc3ccccc32)cc1 | 2100 nM | 1910 nM |  | 
COc1ccc(C(=O)Nc2ccc(C(=O)N3CCCc4ccccc43)cc2)cc1 | 1800 nM | 2200 nM |  | 
O=C(Nc1ccc(C(=O)N2CCCc3ccccc32)cc1)c1ccc(Cl)cc1 | 1900 nM | 5100 nM |  | 
CC(=O)NC1CCCN(C(=O)c2ccc(NC(=O)c3ccccc3C)cc2)c2ccccc21 (configuration not stated) | 150 nM | 3200 nM | >30 mg/kg | 
CN(C)C1CCCN(C(=O)c2ccc(NC(=O)c3ccc(Cl)cc3Cl)cc2)c2ccccc21 (configuration not stated) | 13 nM | 1300 nM |  | 
O=C(Nc1ccc(C(=O)N2CCCc3ccccc32)cc1)c1cc(Cl)cc(Cl)c1 | 82 nM | 9400 nM |  | 
O=C(Nc1ccc(C(=O)N2CCCC(N3CCCCC3)c3ccccc32)cc1)c1ccccc1Cl (configuration not stated) | 140 nM | 2800 nM |  | 
O=C(Cc1ccccc1)Nc1ccc(C(=O)N2CCCc3ccccc32)cc1 | 1000 nM | 3200 nM |  | 
CCCCOc1ccc(C(=O)Nc2ccc(C(=O)N3CCCc4ccccc43)cc2)cc1 | > 100000 nM | > 100000 nM |  | 
CNC(=O)NC1CCCN(C(=O)c2ccc(NC(=O)c3ccccc3C)cc2)c2ccccc21 (configuration not stated) | 96 nM | 2800 nM |  | 
O=C(Nc1ccc(C(=O)N2CCCc3ccccc32)cc1)c1cccc(Cl)c1 |  | 6400 nM |  | 
Cc1ccccc1C(=O)Nc1ccc(C(=O)N2CCCC(N(C)CC#N)c3ccccc32)cc1 (configuration not stated) | 25 nM | 3200 nM | >30 mg/kg | 
Cc1ccccc1C(=O)Nc1ccc(C(=O)N2CCCC(N(C)CC(N)=O)c3ccccc32)cc1 (configuration not stated) |  |  | 6.4 mg/kg | 6.2 mL
CNC1CCCN(C(=O)c2ccc(NC(=O)c3ccccc3C)cc2)c2ccccc21 (configuration not stated) | 24 nM | 720 nM | 4.6 mg/kg | 8.3 mL
CC(C)C(=O)Nc1ccc(C(=O)N2CCCc3ccccc32)cc1 | 8100 nM | 2400 nM |  | 
CC(=O)Nc1ccccc1C(=O)Nc1ccc(C(=O)N2CCCC(N(C)C)c3ccccc32)cc1 (configuration not stated) | 640 nM | 16000 nM |  | 
Cc1cccc(C(=O)Nc2ccc(C(=O)N3CCCC(N(C)C)c4ccccc43)cc2)c1 (configuration not stated) | 14 nM | 2400 nM | >30 mg/kg | 
Cc1ccccc1C(=O)Nc1ccc(C(=O)N2CCCc3ccccc32)cc1 |  | 1400 nM |  | 

Compound | IC50 (Vasopressin V2 receptor) | IC50 (Vasopressin V1a receptor) | ED3 (Rattus norvegicus [1]) | Activity (Rattus norvegicus [2])
CCOC(=O)CN(C)C1CCCN(C(=O)c2ccc(NC(=O)c3ccccc3C)cc2)c2ccccc21 (configuration not stated) | 29 nM | 980 nM | >30 mg/kg | 
O=C(Nc1ccc(C(=O)N2CCCc3ccccc32)cc1)c1cccc([N+](=O)[O-])c1 | 760 nM | 16000 nM |  | 
O=C(Nc1ccc(C(=O)N2CCCc3ccccc32)cc1)c1ccc([N+](=O)[O-])cc1 | 6500 nM | > 100000 nM |  | 
CC(=O)Nc1ccc(C(=O)N2CCCc3ccccc32)cc1 | > 100000 nM | 74000 nM |  | 
Cc1ccccc1C(=O)Nc1ccc(C(=O)N2CCCOc3ccccc32)cc1 | 110 nM | 1200 nM |  | 
Cc1ccc(C(=O)Nc2ccc(C(=O)N3CCCc4ccccc43)cc2)cc1 | 1400 nM | 10000 nM |  | 
O=C(Nc1ccccc1)Nc1ccc(C(=O)N2CCCCc3ccccc32)cc1 | 180 nM | 760 nM |  | 
O=C(CCc1ccccc1)Nc1ccc(C(=O)N2CCCc3ccccc32)cc1 | 6100 nM | 2300 nM |  | 
O=C(Nc1ccc(C(=O)N2CCCc3ccccc32)cc1)c1ccccc1[N+](=O)[O-] | 530 nM | 2700 nM |  | 
Cc1ccccc1C(=O)Nc1ccc(C(=O)N2CCOCc3ccccc32)cc1 | 300 nM | 630 nM |  | 
O=C(Nc1ccc(C(=O)N2CCCc3ccccc32)cc1)c1ccccc1 |  | 1600 nM |  | 
CCOc1ccc(C(=O)Nc2ccc(C(=O)N3CCCc4ccccc43)cc2)cc1 | > 100000 nM | 14000 nM |  | 
CN(C)C1CCCN(C(=O)c2ccc(NC(=O)c3ccccc3[N+](=O)[O-])cc2)c2ccccc21 (configuration not stated) | 71 nM | 2600 nM |  | 
Cc1ccccc1C(=O)Nc1ccc(C(=O)N2CCN(C)Cc3ccccc32)cc1 | 170 nM | 1800 nM |  | 
O=C(Nc1ccc(C(=O)N2CCCc3ccccc32)cc1)c1ccsc1 | 1700 nM | 1700 nM |  | 
COc1ccccc1C(=O)Nc1ccc(C(=O)N2CCCC(N(C)C)c3ccccc32)cc1 (configuration not stated) | 77 nM | 1000 nM |  | 
CN(C)C1CCCN(C(=O)c2ccc(NC(=O)c3ccccc3)cc2)c2ccccc21 (configuration not stated) | 27 nM | 3000 nM | >30 mg/kg | 
Cc1ccccc1C(=O)Nc1ccc(C(=O)N2CCCC(N)c3ccccc32)cc1 (configuration not stated) | 32 nM | 390 nM |  | 
Cc1ccccc1C(=O)Nc1ccc(C(=O)N2CCCC(N(C)C)c3ccccc32)cc1 (configuration not stated) [MOZAVAPTAN] |  | 1400 nM | 3.8 mg/kg | 12.3 mL
